This is an account of results in ChEMBL document CHEMBL1153575, “Synthesis and in vitro anticancer activity of 2,4-azolidinedione-acetic acids derivatives” (2009).

What all share (assay type): functional
One test relates to NCI-H460. Description: Cytotoxicity against human NCI-H460 cells assessed as cell growth at 100 uM after 48 hrs by sulforhodamine B assay. To be noted: NCI-H460, 48 h, read-out: Activity. The method in brief:
(§1)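 Primary one-dose screen on a three-line panel (MCF7 breast, NCI-H460 lung, SF-268 CNS) at 10^-4 M. Cells were preincubated 24–48 h before a single addition of the agent, followed by 48 h incubation. Endpoint was SRB protein staining, reported as percent growth versus untreated controls.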

A further test concerns SF-268. The test is described as follows: Cytotoxicity against human SF268 cells assessed as cell growth at 100 uM after 48 hrs by sulforhodamine B assay. To be noted: SF-268, 48 h, read-out: Activity. The method in brief: as §1
The test system of the next test is MCF7. The test is described as follows: Cytotoxicity against human MCF7 cells assessed as cell growth at 100 uM after 48 hrs by sulforhodamine B assay. Particulars: MCF7, 48 h, read-out: Activity. An outline of the steps:
as §1

For another test, the system named is HL-60(TB). The test is described as follows: Growth inhibition of human HL-60(TB) cells after 48 hrs by sulforhodamine B assay. To be noted: HL-60, 48 h. An outline of the steps:
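Cells inoculated and preincubated 24–48 h in microtiter plates, then exposed continuously for 48 h to five 10-fold dilutions from 10^-4 to 10^-8 M. End point by sulforhodamine B protein staining, read spectrophotometrically against untreated controls and time-zero absorbance. Percent growth computed per concentration; GI50 taken where [(Ti−Tz)/(C−Tz)]×100 = 50, expressed as log molar value.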

A further test deals with CCRF-CEM. Description: Growth inhibition of human CCRF-CEM cells after 48 hrs by sulforhodamine B assay. Particulars: for TGI: read-out: pTGI (converted). The method in brief:
(§2)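 Five-concentration assay in about 60 human tumour lines, using 10-fold dilutions from 10^-4 to 10^-8 M with 48 h continuous exposure and an SRB protein endpoint. Percent growth at each level comes from time-zero, untreated-control and treated absorbances. GI50 is 50% lower net protein increase than control. Values beyond the tested range are given as greater or less than the extreme concentration.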

In another test the test system is HOP-92. The test is described as follows: Growth inhibition of human HOP92 cells after 48 hrs by sulforhodamine B assay. To be noted: HOP-92, 48 h; for TGI: read-out: pTGI (converted). The method in brief:
as §2

A further test relates to MOLT-4. The test is described as follows: Growth inhibition of human MOLT4 cells after 48 hrs by sulforhodamine B assay. To be noted: MOLT-4, 48 h; for CC50: read-out: pLC50 (the source's name) (converted); for TGI: read-out: pTGI (converted). The method in brief:
as §2

Another test deals with SR. Description: Growth inhibition of human SR cells after 48 hrs by sulforhodamine B assay. The method in brief: as §2
The subject of another test is K562. Description: Growth inhibition of human K562 cells after 48 hrs by sulforhodamine B assay. To be noted: K562, 48 h. An outline of the steps:
as §2

The next test deals with U-251. Description: Growth inhibition of human U251 cells after 48 hrs by sulforhodamine B assay. To be noted: U-251, 48 h. An outline of the steps:
as §2

The next test concerns NCI-H226. Description: Growth inhibition of human NCI-H226 cells after 48 hrs by sulforhodamine B assay. Particulars: NCI-H226, 48 h. The method in brief: as §2
Another test relates to ACHN. The test is described as follows: Growth inhibition of human ACHN cells after 48 hrs by sulforhodamine B assay. The method in brief: as §2
In the next test the test system is HCT-116. Description: Growth inhibition of human HCT116 cells after 48 hrs by sulforhodamine B assay. Particulars: HCT-116, 48 h. An outline of the steps: as §2
The test system of a further test is SN12C. Description: Growth inhibition of human SN12C cells after 48 hrs by sulforhodamine B assay. The method in brief:
as §2

The subject of a further test is A549. The test is described as follows: Growth inhibition of human A549 cells after 48 hrs by sulforhodamine B assay. To be noted: A549, 48 h. An outline of the steps:
as §2

Another test deals with MDA-MB-231. Description: Growth inhibition of human MDA-MB-231 cells after 48 hrs by sulforhodamine B assay. Particulars: MDA-MB-231, 48 h. An outline of the steps: as §2
The nature of test [1]: Growth inhibition of human Hs 578T cells after 48 hrs by sulforhodamine B assay. The method in brief: as §2
The test system of the next test is HOP-62. Description: Growth inhibition of human HOP62 cells after 48 hrs by sulforhodamine B assay. Particulars: HOP-62, 48 h. The method in brief: as §2
A short description of test [2]: Growth inhibition of human 786-O cells after 48 hrs by sulforhodamine B assay. To be noted: 786-0, 48 h. An outline of the steps:
as §2

Another test concerns RPMI-8226. Description: Growth inhibition of human RPMI8226 cells after 48 hrs by sulforhodamine B assay. Particulars: RPMI-8226, 48 h. An outline of the steps:
as §2

In a further test the test system is M14. The test is described as follows: Growth inhibition of human M14 cells after 48 hrs by sulforhodamine B assay. To be noted: M14, 48 h. The method in brief: as §2
[3] abbreviates: read-out: pLC50 (the source's name) (converted).

Consider `O=C(CC1NC(=O)NC1=O)Nc1ccc(Cl)cc1` (stereo not drawn), for which the values for the growth at 100 µM in the test with NCI-H460, in the test with SF-268 and with MCF7 were 121%, 114% and 115%, respectively.

Consider `O=C(CN1C(=O)CNC1=O)Nc1cccc(C(F)(F)F)c1`, for which the growth at 100 µM came out at 106% with NCI-H460, 113% in the test on SF-268 and 111% in the test on MCF7.

As to `O=C(CN1C(=O)N/C(=C\c2ccc(Cl)cc2)C1=O)Nc1ccccc1C(F)(F)F`, the GI50 is 0.295 µM with HL-60(TB); 1.2 µM in the test on CCRF-CEM; 18.2 µM in the test on HOP-92; 4.57 µM in the test with MOLT-4; 0.309 µM in the test with SR; 5.37 µM in the test on K562. For the same molecule, the CC50 in the test on HL-60(TB) (setting [3]) is over 100 µM; in the test with MOLT-4, 81.3 µM; with K562 (setting [3]), over 100 µM. The TGI in the test with HL-60(TB) (read-out: pTGI (converted)) is 2 µM; in the test on CCRF-CEM it was over 100 µM; in the test on HOP-92, 97.7 µM; with MOLT-4 it was 24 µM; in the test on SR (read-out: pTGI (converted)) it was 12.6 µM; in the test on K562 (read-out: pTGI), over 100 µM. Also, the results for the LC50 in the test with CCRF-CEM, in the test with HOP-92 and in the test on SR were over 100 µM, over 100 µM and 52.5 µM, respectively.

`O=C(/C=C1\SC(=O)N(CC(=O)Nc2cccc(C(F)(F)F)c2)C1=O)Nc1ccc(Cl)cc1`: the growth at 100 µM in the test on NCI-H460 was 108%; in the test on SF-268, 100%; with MCF7, 103%.

On to `O=C(CC1SC(=O)NC1=O)Nc1nccs1` (stereo not drawn), for which the growth at 100 µM in the test with NCI-H460 turned out to be 116%; in the test on SF-268, 114%; in the test with MCF7, 115%.

For `O=C(CN1C(=O)S/C(=C\c2ccc(Cl)cc2)C1=O)Nc1ccc(Cl)cc1`, the growth at 100 µM with NCI-H460 turned out to be 101%; in the test with SF-268 it was 105%; in the test with MCF7 it was 102%.

For `COc1ccc(/C=C2\SC(=O)N(CC(=O)Nc3nccs3)C2=O)cc1`, the growth at 100 µM in the test on NCI-H460 amounted to 98%; with SF-268, 107%; with MCF7, 98%.

Take `O=C(CN1C(=O)N/C(=C\c2ccc(F)cc2)C1=O)Nc1ccccc1C(F)(F)F`: the growth at 100 µM in the test with NCI-H460 was 119%; in the test on SF-268, 100%; in the test with MCF7, 87%.

For `COc1ccc(/C=C2\NC(=O)N(CC(=O)Nc3ccc(OC)cc3)C2=O)cc1`, in the test with U-251, the GI50 was 30.9 µM and the LC50 was over 100 µM. The TGI in the test with U-251 (read-out: pTGI (converted)) was over 100 µM. In addition, in the test on CCRF-CEM, the GI50 is 0.195 µM, the LC50 is over 100 µM and the TGI was over 100 µM.

Take `O=C(CN1C(=O)S/C(=C/c2ccc(Cl)cc2)C1=O)Nc1cccc(C(F)(F)F)c1`: the growth at 100 µM in the test with NCI-H460 was 99%; in the test on SF-268 it was 110%; in the test with MCF7, 100%.

As to `O=C(/C=C1\SC(=O)N(CC(=O)Nc2ccccc2C(F)(F)F)C1=O)Nc1ccc(F)cc1`, the growth at 100 µM in the test on NCI-H460 was found to be 77%; in the test with SF-268 it was 75%; in the test with MCF7 it was 74%.

Take `O=C(CN1C(=O)N/C(=C/c2ccc(Cl)cc2)C1=O)Nc1cccc(C(F)(F)F)c1`: the growth at 100 µM is 4% in the test with NCI-H460, 100% in the test on SF-268 and 58% in the test on MCF7. For the same molecule, the GI50 in the test on NCI-H226 was 13.2 µM; with CCRF-CEM it was 13.5 µM; with ACHN it was 14.5 µM; in the test with HCT-116, 13.8 µM; in the test with SN12C it was 12 µM; in the test with A549 it was 10.7 µM. The GI50 with MDA-MB-231 was 4.57 µM; in test [1], 10.5 µM; with HOP-92, 5.37 µM; in the test on HOP-62, 12.6 µM; in test [2], 13.8 µM; in the test on MOLT-4 it was 2.51 µM. Besides, the GI50 is 0.01 µM in the test on RPMI-8226 and 14.5 µM in the test with M14. For the same molecule, the CC50 is over 100 µM with NCI-H226 (setting [3]); 56.2 µM in the test on ACHN (setting [3]); over 100 µM in the test on A549 (setting [3]); over 100 µM in test [1] (setting [3]); 89.1 µM in test [2] (setting [3]); over 100 µM with MOLT-4. For the same molecule, the CC50 in the test on M14 (setting [3]) is over 100 µM. Also, the TGI in the test with NCI-H226 (read-out: pTGI (converted)) is 46.8 µM; with CCRF-CEM, over 100 µM; in the test with ACHN (read-out: pTGI (converted)) it was 28.8 µM; in the test on HCT-116 (read-out: pTGI (converted)), 66.1 µM; with SN12C (read-out: pTGI (converted)) it was 34.7 µM; with A549 (read-out: pTGI) it was over 100 µM. Besides, the TGI is 22.9 µM with MDA-MB-231 (read-out: pTGI (converted)); 77.6 µM in test [1] (read-out: pTGI (converted)); 28.8 µM with HOP-92; 29.5 µM in the test on HOP-62 (read-out: pTGI (converted)); 35.5 µM in [2] (read-out: pTGI (converted)); over 100 µM in the test with MOLT-4. For the same molecule, the TGI was 6.92 µM with RPMI-8226 (read-out: pTGI (converted)) and over 100 µM in the test with M14 (read-out: pTGI). The LC50 was over 100 µM in the test on CCRF-CEM; over 100 µM with HCT-116; 100 µM in the test with SN12C; over 100 µM in the test with MDA-MB-231; over 100 µM in the test on HOP-92; 69.2 µM with HOP-62. This molecule also gave an LC50 with RPMI-8226 of 28.2 µM.

As for `O=C(CC1NC(=O)NC1=O)Nc1nccs1` (stereo not drawn), the growth at 100 µM in the test on NCI-H460 amounted to 108%; with SF-268 it was 114%; in the test on MCF7, 111%.

In the case of `O=C(/C=C1\SC(=O)N(CC(=O)Nc2ccc(Cl)cc2)C1=O)Nc1ccc(Cl)cc1`, the growth at 100 µM is 107% with NCI-H460, 116% in the test with SF-268 and 111% in the test with MCF7.

Turning to `O=C(CN1C(=O)S/C(=C\C=C\c2ccccc2)C1=O)Nc1ccc(Cl)cc1`, the growth at 100 µM stood at 108% with NCI-H460, 98% with SF-268 and 92% with MCF7.

As for `O=C(/C=C1\SC(=O)N(CC(=O)Nc2ccccc2C(F)(F)F)C1=O)Nc1ccc(Cl)cc1`, the figures for the growth at 100 µM with NCI-H460, in the test with SF-268 and in the test on MCF7 were 87%, 86% and 61%, respectively.
